Sampled rows, rich in hits. Any-hit rate of the full collection: about 3.1%.
Apaf1 inhib – human Apaf-1 inhibition; O14727; reconstituted apoptosome caspase-3 activity, DEVD-Rh110 fluorescence; inhibition, % at 20 µM; 330,000 tested, 0.71% active; active means inhibition of at least 40% at 20 µM;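 further: plate controls were DMSO wells for no effect and DEVD-CHO caspase inhibitor wells for full effect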
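Material: reconstituted apoptosome with Apaf-1, cytochrome c, caspase-9, procaspase-3, dATP / Buffer or medium: pH 7.5 Hepes buffer with CHAPS, BSA, DTT / Also added: cytochrome c with DEVD-Rh110 / Schedule: compound with Apaf-1, dATP, procaspase-3 30 min, then 50 min reaction, room temperature / Technique: rhodamine 110 fluorescence at Ex 480/Em 540 nm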
UBC13 inh – human UBC13 polyubiquitination inhibition. P61088. UBC13 polyubiquitin chain formation, TR-FRET. inhibition, % at 20 µM. 330,000 tested, 0.47% active; in the data active means inhibition above about 45%, passing the limit was not always enough
Target sequence (P61088 whole entry, looked up): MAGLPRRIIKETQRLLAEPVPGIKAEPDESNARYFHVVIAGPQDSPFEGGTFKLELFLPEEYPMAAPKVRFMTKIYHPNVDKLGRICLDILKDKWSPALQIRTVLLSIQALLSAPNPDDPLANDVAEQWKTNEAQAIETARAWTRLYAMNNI
SENP8 block-1 – inhibitors of human SENP8 protease; purified SENP8, Z-RLRGG-aminoluciferin cleavage, luminescence; inhibition, % at 10 µM; 330,000 tested, 1.2% active; in the data active means inhibition above about 50%
SENP8 block-2 – SENP8 (human) protease inhibition; 360,000 tested, 0.64% active; Q96LD8; recombinant SENP8, Nedd8 substrate fluorescence; inhibition, % at 20 µM; in the data active means inhibition mostly above about 40%, no sharp cut-off; inactive means mostly below about 27%
SENP7 inh – inhibitors of human SENP7 protease; recombinant SENP7, Z-RLRGG-aminoluciferin luminescence, 40 min; inhibition, % at 5 µM; Q9BQF6; 330,000 tested, 1.5% active; AID 434973;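 active means inhibition above about 50% at the single test dose, limit read from the data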;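 further: plate controls were DMSO with enzyme for no effect and no enzyme buffer wells for full effect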
Target sequence (Q9BQF6 706-1050 limits assumed): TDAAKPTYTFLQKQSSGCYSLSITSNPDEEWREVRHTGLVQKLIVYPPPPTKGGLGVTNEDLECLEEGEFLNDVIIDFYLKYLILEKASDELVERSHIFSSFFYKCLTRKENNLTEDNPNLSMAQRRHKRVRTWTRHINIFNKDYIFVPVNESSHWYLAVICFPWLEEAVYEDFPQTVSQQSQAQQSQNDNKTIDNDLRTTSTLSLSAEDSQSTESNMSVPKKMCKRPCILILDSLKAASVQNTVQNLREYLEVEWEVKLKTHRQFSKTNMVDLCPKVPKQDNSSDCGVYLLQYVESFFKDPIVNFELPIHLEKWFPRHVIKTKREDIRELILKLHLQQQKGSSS
SENP6 block – blocks the human protease SENP6; Q9GZR1; Recombinant SENP6 catalytic domain, aminoluciferin luminescence; inhibition, % at 10 µM; 330,000 tested, 1.8% active; AID 2599;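 active means inhibition above about 50% at the single tested dose, limit read from the data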;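 further: plate controls were DMSO wells with enzyme for no effect and DMSO wells lacking enzyme for full effect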
* hit, by the source's call.

How did COc1cccc2sc3cc(NCc4ccc(C)o4)ccc3c(=O)c12 do in these assays?
Apaf1 inhib: 20.0; UBC13 inh: inconclusive; SENP8 block-1: 42.4; SENP8 block-2: -465.5; SENP7 inh: 57.6*; SENP6 block: 30.5

What do the screens show for `Cc1ccc(NC(=O)CSc2nc3ccccc3c(=O)n2CCCN2CCCCC2)cc1C`?
Apaf1 inhib: 54.9*; UBC13 inh: 18.9; SENP8 block-1: -10.6; SENP8 block-2: 17.5; SENP7 inh: -3.5; SENP6 block: -17.2

How did O=C1C(=Cc2cccs2)Oc2ccccc21 do in these assays?
SENP8 block-2: -130.6

How did CC(=O)Nc1ccc2nc(-c3cccn3C)[nH]c2c1 do in these assays?
Apaf1 inhib: 3.4; UBC13 inh: -8.4; SENP8 block-1: 0.6; SENP8 block-2: -142.1; SENP7 inh: 3.7; SENP6 block: -7.4

Results for COc1cc2[nH]c(C(=O)NN)c(N)c2cc1OC ?
Apaf1 inhib: 48.1*; UBC13 inh: 34.8; SENP8 block-1: -3.6; SENP7 inh: 2.0; SENP6 block: -3.5

What do the screens show for `CCN(CC)c1ccc(/C=N/N2C(=O)c3ccccc3C2=O)c(O)c1`?
Apaf1 inhib: -8.4; UBC13 inh: -0.9; SENP8 block-1: -16.4; SENP8 block-2: -0.6; SENP7 inh: -1.5; SENP6 block: 0.5

How did Cc1cc(/C=N/Nc2nc(N)ncc2[N+](=O)[O-])c(C)n1-c1ccccc1F do in these assays?
Apaf1 inhib: -18.3; UBC13 inh: -43.0; SENP8 block-1: 94.9*; SENP7 inh: 94.5*; SENP6 block: 101.9*

How did O=C(CCC1CCCCC1)Nc1cccnc1 do in these assays?
Apaf1 inhib: 3.1; UBC13 inh: -3.7; SENP8 block-1: -22.6; SENP8 block-2: 36.3*; SENP7 inh: -12.6; SENP6 block: -8.3

Results for Cc1ccc(-c2cc(C(=O)NCc3ccccn3)c3ccccc3n2)cc1 ?
Apaf1 inhib: 15.6; UBC13 inh: 10.6; SENP8 block-1: 1.9; SENP8 block-2: -228.1; SENP7 inh: 2.8; SENP6 block: -12.3

What do the screens show for `CCOc1cc(CNc2ccc(O)cc2)cc(Br)c1OCc1ccccc1F`?
Apaf1 inhib: 16.7; UBC13 inh: -3.6; SENP8 block-1: 4.3; SENP8 block-2: 40.7*; SENP7 inh: 15.9; SENP6 block: -10.6

How did CC(CCC(=O)O)C1CCC2C3CCC4C[C@H](O)CCC4(C)C3CC(=O)C12C (stereo partly drawn) do in these assays?
Apaf1 inhib: 4.5; UBC13 inh: -8.4; SENP8 block-1: -4.7; SENP8 block-2: 20.8; SENP7 inh: 4.3; SENP6 block: -6.6

How did COC/C=C/C1=CC2=CC(=O)C(C)(OC(=O)c3cnc4ccccc4n3)C(=O)C2=CN1c1ccc(CO)cc1 (stereo not drawn) do in these assays?
Apaf1 inhib: -0.1; UBC13 inh: -24.5; SENP8 block-1: -3.1; SENP7 inh: 11.9; SENP6 block: -54.8

Results for Cn1ccnc1SCC(=O)c1ccc(Cl)cc1 ?
Apaf1 inhib: -8.9; UBC13 inh: -0.6; SENP8 block-1: 10.6; SENP8 block-2: 8.8; SENP7 inh: 14.8; SENP6 block: -20.7

Results for O=C(O)c1ccc(N/N=C/c2cccc3cccnc23)cc1 ?
Apaf1 inhib: -4.1; UBC13 inh: 7.9; SENP8 block-1: 30.1; SENP8 block-2: -86.2; SENP7 inh: 31.2; SENP6 block: 54.2*

What do the screens show for `FC(F)(F)c1cccc(-c2nc(-c3ccncc3)no2)c1`?
SENP8 block-2: 18.5

Results for C#CCOCCOCCOCCNc1nc(N2CCN(C(=O)[C@H](CCCN=C(N)N)n3cc(C(N)[C@@H](C)CC)nn3)CC2)nc(N2CCN(C(=O)[C@H](CC(N)=O)n3cc([C@@H](N)C(C)C)nn3)CC2)n1 (stereo partly drawn) ?
Apaf1 inhib: 12.2; UBC13 inh: 6.9; SENP8 block-1: -14.9; SENP8 block-2: 22.8; SENP7 inh: -14.0; SENP6 block: -17.3

Results for CC1=CC(=Nc2c(C)n(C)n(-c3ccccc3)c2=O)C=CC1=O ?
Apaf1 inhib: 43.1*; UBC13 inh: -39.4; SENP8 block-1: 3.4; SENP7 inh: 8.3; SENP6 block: 13.8

How did COc1cc(COCC(O)CN2CCN(CCN3C(=O)c4cccc5cccc(c45)C3=O)CC2)cc(OC)c1OC (stereo not drawn) do in these assays?
Apaf1 inhib: -6.0; UBC13 inh: 25.8; SENP8 block-1: -7.1; SENP8 block-2: -38.4; SENP7 inh: -4.6; SENP6 block: -3.3

How did Cc1cc(=O)[nH]c2nc3ccccc3n12 do in these assays?
SENP8 block-2: -471.2

Results for O=c1[nH]nc(-c2ccc[nH]2)[nH]1 ?
SENP8 block-2: 10.2

What do the screens show for `CCN1C(=O)/C(=C2\C=Cc3ccccc3N2CC)SC1=S`?
Apaf1 inhib: 33.0; UBC13 inh: -330.2; SENP8 block-1: 0.3; SENP8 block-2: 46.2*; SENP7 inh: 9.4; SENP6 block: -18.9

What do the screens show for `COc1ccccc1N(CC(=O)N1CCN(Cc2ccccc2)CC1)S(=O)(=O)c1ccccc1`?
SENP8 block-2: 14.6

Results for COC(=O)[C@@]12C[C@@H](CC(=O)NCc3cccc(C(F)(F)F)c3)C(=O)N(Cc3ccc4c(c3)OCO4)C1=CCC(C)(C)C2 ?
SENP8 block-2: 18.7

Results for Nc1ccc(-n2c(N)c(C(=O)NCc3ccc4c(c3)OCO4)c3nc4ccccc4nc32)cc1 ?
Apaf1 inhib: 1.2; UBC13 inh: 8.0; SENP8 block-1: 1.8; SENP8 block-2: -405.5; SENP7 inh: 2.1; SENP6 block: 7.6

Results for Cc1ccc(-n2sc3ccccc3c2=O)cc1 ?
Apaf1 inhib: 12.4; UBC13 inh: -11.2; SENP8 block-1: 85.7*; SENP8 block-2: 13.5; SENP7 inh: 76.7*; SENP6 block: 93.9*

How did COc1ccc(-n2ncc3c(N(C)C4CCCCC4)ncnc32)cc1 do in these assays?
Apaf1 inhib: 21.2; UBC13 inh: 23.2; SENP8 block-1: 43.1; SENP8 block-2: -166.1; SENP7 inh: 46.5; SENP6 block: 48.0

How did Cc1nn(-c2ccccc2)c(N2CCCC2)c1/C=N/Nc1ccc(S(N)(=O)=O)cc1[N+](=O)[O-] do in these assays?
Apaf1 inhib: 23.5; UBC13 inh: -72.7; SENP8 block-1: 0.6; SENP8 block-2: 47.6*; SENP7 inh: -5.9; SENP6 block: -22.7

What do the screens show for `c1ccc(CC2CCN(C(c3cccs3)c3nnnn3C3CCCC3)CC2)cc1` (stereo not drawn)?
Apaf1 inhib: -9.9; UBC13 inh: -4.1; SENP8 block-1: -1.9; SENP8 block-2: 12.1; SENP7 inh: 7.3; SENP6 block: -0.2

What do the screens show for `COC/C=C/C1=CC2=CC(=O)C(C)(OC(=O)c3cnc4ccccc4n3)C(=O)C2=CN1CC(C)C` (stereo not drawn)?
Apaf1 inhib: 41.1*; UBC13 inh: -66.3; SENP8 block-1: -4.3; SENP8 block-2: 53.9*; SENP7 inh: -4.1; SENP6 block: 19.9

How did Oc1ccccc1Nc1nc(NCC2CCCO2)c2ccccc2n1 (stereo not drawn) do in these assays?
Apaf1 inhib: 12.8; UBC13 inh: -0.2; SENP8 block-1: -6.1; SENP8 block-2: 14.9; SENP7 inh: -4.7; SENP6 block: -0.9

Results for O=C(Nc1nc2ccc(F)cc2s1)c1ccc([N+](=O)[O-])o1 ?
SENP8 block-2: -12.8

Results for COCc1c(C(=O)Nc2nnc(C3CC3)s2)oc2ccccc12 ?
SENP8 block-2: -103.6

Results for COc1ccc(C=NNc2ccc(S(=O)(=O)Nc3ccccc3C(=O)O)cc2[N+](=O)[O-])c(OC)c1 ?
Apaf1 inhib: 6.9; UBC13 inh: -90.4; SENP8 block-1: 11.8; SENP8 block-2: 44.3*; SENP7 inh: 0.4; SENP6 block: 17.1

Results for c1csc(-c2nc3ccccc3s2)c1 ?
Apaf1 inhib: 3.4; UBC13 inh: 10.1; SENP8 block-1: 78.3*; SENP8 block-2: -446.7; SENP7 inh: 80.0*; SENP6 block: 86.3*

High-throughput results from PubChem.
